# ChEMBL document CHEMBL2375290, “Nonclassical antifolates, part 3: synthesis, biological evaluation and molecular modeling study of some new 2-heteroarylthio-quinazolin-4-ones” (Eur J Med Chem, 2013)
# Tests used:
# Escherichia coli [1] = experiment: Antimicrobial activity against Escherichia coli at 100 ug after 24 hrs by agar disc diffusion method; format: functional; conditions: read-out: DIZ
# Pseudomonas aeruginosa [2] = experiment: Antimicrobial activity against Pseudomonas aeruginosa at 100 ug after 24 hrs by agar disc diffusion method; format: functional; conditions: read-out: DIZ
# Micrococcus luteus [3] = experiment: Antimicrobial activity against Micrococcus luteus after 24 hrs by micro-dilution susceptibility method; format: functional
# Method in brief: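 MIC by broth microdilution in Müller-Hinton broth against M. luteus IFO 3232, the same strain used in the disc-diffusion primary screen.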
# Bacillus subtilis [4] = experiment: Antimicrobial activity against Bacillus subtilis at 100 ug after 24 hrs by agar disc diffusion method; format: functional; conditions: read-out: DIZ
# Method in brief: (§1)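 Agar disc diffusion on Müller-Hinton agar. Sterile 8 mm filter-paper discs were moistened with the compound in DMSO. Strains were B. subtilis IFO 3007 and M. luteus IFO 3232. Plates were incubated at 37 °C, and growth-inhibition zone diameters were measured in mm after 24 h. DMSO served as the solvent control.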
# Staphylococcus aureus [5] = experiment: Antimicrobial activity against Staphylococcus aureus after 24 hrs by micro-dilution susceptibility method; format: functional
# Method in brief: (§2)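 Broth microdilution in Müller-Hinton broth against S. aureus IFO 3060, B. subtilis IFO 3007, E. coli IFO 3301 and P. aeruginosa IFO 3448. These are the same standard strains used in the disc-diffusion primary screen. Compounds were solubilized in DMSO. MIC recorded as the minimal inhibitory concentration.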
# Staphylococcus aureus [6] = experiment: Antimicrobial activity against Staphylococcus aureus at 100 ug after 24 hrs by agar disc diffusion method; format: functional; conditions: read-out: DIZ
# Bacillus subtilis [7] = experiment: Antimicrobial activity against Bacillus subtilis after 24 hrs by micro-dilution susceptibility method; format: functional; method in brief: as §2
# Escherichia coli [8] = experiment: Antimicrobial activity against Escherichia coli after 24 hrs by micro-dilution susceptibility method
# Micrococcus luteus [9] = experiment: Antimicrobial activity against Micrococcus luteus at 100 ug after 24 hrs by agar disc diffusion method; format: functional; conditions: read-out: DIZ; method in brief: as §1
# Pseudomonas aeruginosa [10] = experiment: Antimicrobial activity against Pseudomonas aeruginosa after 24 hrs by micro-dilution susceptibility method; format: functional; method in brief: as §2
# Hs-578T = experiment: Cytotoxicity against human Hs578T cells at 10 uM after 48 hrs by coulter counter analysis; format: functional; conditions: read-out: GI
# A498 = experiment: Cytotoxicity against human A498 cells at 10 uM after 48 hrs by coulter counter analysis; format: functional; conditions: A498, 48 h, read-out: GI
# IGROV-1 = experiment: Cytotoxicity against human IGROV1 cells at 10 uM after 48 hrs by coulter counter analysis; format: functional; conditions: IGROV-1, 48 h, read-out: GI
# Dihydrofolate reductase = molecular target: T1, Dihydrofolate reductase (Bos taurus, UniProt P00376); experiment: Inhibition of bovine DHFR after 2 mins by spectrophotometry
# T1 sequence (P00376 whole entry): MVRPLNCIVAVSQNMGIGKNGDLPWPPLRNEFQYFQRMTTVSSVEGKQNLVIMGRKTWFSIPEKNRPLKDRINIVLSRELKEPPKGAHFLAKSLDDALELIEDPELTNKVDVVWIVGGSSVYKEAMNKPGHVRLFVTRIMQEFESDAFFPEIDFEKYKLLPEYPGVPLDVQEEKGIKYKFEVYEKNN
# [11] = Cytotoxicity against human EKVX cells at 10 uM after 48 hrs by coulter counter analysis; format: functional; conditions: read-out: GI
# UO-31 = experiment: Cytotoxicity against human UO31 cells at 10 uM after 48 hrs by coulter counter analysis; format: functional; conditions: UO-31, 48 h, read-out: GI
# Staphylococcus aureus [12] = experiment: Antimicrobial activity against Staphylococcus aureus at 200 ug after 24 hrs by agar disc diffusion method; format: functional; conditions: read-out: DIZ
# CAKI-1 = experiment: Cytotoxicity against human Caki1 cells at 10 uM after 48 hrs by coulter counter analysis; format: functional; conditions: CAKI-1, 48 h, read-out: GI
# LOX IMVI = experiment: Cytotoxicity against human LOXIMVI cells at 10 uM after 48 hrs by coulter counter analysis; format: functional; conditions: read-out: GI
# Malme-3M = experiment: Cytotoxicity against human MALME-3M cells at 10 uM after 48 hrs by coulter counter analysis; format: functional; conditions: read-out: GI
# SR = experiment: Cytotoxicity against human SR cells at 10 uM after 48 hrs by coulter counter analysis; format: functional; conditions: read-out: GI
# PC-3 = experiment: Cytotoxicity against human PC3 cells at 10 uM after 48 hrs by coulter counter analysis; format: functional; conditions: PC-3, 48 h, read-out: GI
# UACC-62 = experiment: Cytotoxicity against human UACC62 cells at 10 uM after 48 hrs by coulter counter analysis; format: functional; conditions: UACC-62, 48 h, read-out: GI
# NCI-H23 = experiment: Cytotoxicity against human NCI-H23 cells at 10 uM after 48 hrs by coulter counter analysis; format: functional; conditions: NCI-H23, 48 h, read-out: GI
# HL-60(TB) = experiment: Cytotoxicity against human HL-60(TB) cells at 10 uM after 48 hrs by coulter counter analysis; format: functional; conditions: HL-60, 48 h, read-out: GI
# SF-295 = experiment: Cytotoxicity against human SF295 cells at 10 uM after 48 hrs by coulter counter analysis; format: functional; conditions: SF-295, 48 h, read-out: GI
# RXF 393 = experiment: Cytotoxicity against human RXF393 cells at 10 uM after 48 hrs by coulter counter analysis; format: functional; conditions: RXF 393, 48 h, read-out: GI
# A549 = experiment: Cytotoxicity against human A549/ATCC cells at 10 uM after 48 hrs by coulter counter analysis; format: functional; conditions: A549, 48 h, read-out: GI
# OVCAR-4 = experiment: Cytotoxicity against human OVCAR4 cells at 10 uM after 48 hrs by coulter counter analysis; format: functional; conditions: OVCAR-4, 48 h, read-out: GI
# Pseudomonas aeruginosa [13] = experiment: Antimicrobial activity against Pseudomonas aeruginosa at 200 ug after 24 hrs by agar disc diffusion method; format: functional; conditions: read-out: DIZ
# MDA-MB-231 = experiment: Cytotoxicity against human MDA-MB-231 cells at 10 uM after 48 hrs by coulter counter analysis; format: functional; conditions: MDA-MB-231, 48 h, read-out: GI
# Bacillus subtilis [14] = experiment: Antimicrobial activity against Bacillus subtilis at 200 ug after 24 hrs by agar disc diffusion method; format: functional; conditions: read-out: DIZ
# CCRF-CEM = experiment: Cytotoxicity against human CCRF-CEM cells at 10 uM after 48 hrs by coulter counter analysis; format: functional; conditions: read-out: GI
# SK-MEL-5 = experiment: Cytotoxicity against human SK-MEL-5 cells at 10 uM after 48 hrs by coulter counter analysis; format: functional; conditions: SK-MEL-5, 48 h, read-out: GI
# SNB-75 = experiment: Cytotoxicity against human SNB75 cells at 10 uM after 48 hrs by coulter counter analysis; format: functional; conditions: SNB-75, 48 h, read-out: GI
# MOLT-4 = experiment: Cytotoxicity against human MOLT4 cells at 10 uM after 48 hrs by coulter counter analysis; format: functional; conditions: MOLT-4, 48 h, read-out: GI
# NCI-H226 = experiment: Cytotoxicity against human NCI-H226 cells at 10 uM after 48 hrs by coulter counter analysis; format: functional; conditions: NCI-H226, 48 h, read-out: GI
# [15] = Cytotoxicity against human NCI-ADR-RES cells at 10 uM after 48 hrs by coulter counter analysis; format: functional; conditions: read-out: GI
# SN12C = experiment: Cytotoxicity against human SN12C cells at 10 uM after 48 hrs by coulter counter analysis; format: functional; conditions: read-out: GI
# RPMI-8226 = experiment: Cytotoxicity against human RPMI8226 cells at 10 uM after 48 hrs by coulter counter analysis; format: functional; conditions: RPMI-8226, 48 h, read-out: GI
# NCI-H522 = experiment: Cytotoxicity against human NCI-H522 cells at 10 uM after 48 hrs by coulter counter analysis; format: functional; conditions: NCI-H522, 48 h, read-out: GI
# SNB-19 = experiment: Cytotoxicity against human SNB19 cells at 10 uM after 48 hrs by coulter counter analysis; format: functional; conditions: SNB-19, 48 h, read-out: GI
# MCF7 = experiment: Cytotoxicity against human MCF7 cells at 10 uM after 48 hrs by coulter counter analysis; format: functional; conditions: MCF7, 48 h, read-out: GI
# Micrococcus luteus [16] = experiment: Antimicrobial activity against Micrococcus luteus at 200 ug after 24 hrs by agar disc diffusion method; format: functional; conditions: read-out: DIZ
# T47D = experiment: Cytotoxicity against human T47D cells at 10 uM after 48 hrs by coulter counter analysis; format: functional; conditions: read-out: GI
# Escherichia coli [17] = experiment: Antimicrobial activity against Escherichia coli at 200 ug after 24 hrs by agar disc diffusion method; format: functional; conditions: read-out: DIZ
# MDA-MB-435 = experiment: Cytotoxicity against human MDA-MB-435 cells at 10 uM after 48 hrs by coulter counter analysis; format: functional; conditions: MDA-MB-435, 48 h, read-out: GI
compound,measurement,setting,value
CC(=O)NS(=O)(=O)c1ccc(N)cc1 [SULFACETAMIDE],zone of inhibition at 100 µg/disc,Escherichia coli [1],28 mm
same,zone of inhibition at 100 µg/disc,Pseudomonas aeruginosa [2],25 mm
same,MIC,Micrococcus luteus [3],2 µg/mL
same,zone of inhibition at 100 µg/disc,Bacillus subtilis [4],22 mm
same,MIC,Staphylococcus aureus [5],2 µg/mL
same,zone of inhibition at 100 µg/disc,Staphylococcus aureus [6],20 mm
same,MIC,Bacillus subtilis [7],2 µg/mL
same,MIC,Escherichia coli [8],1 µg/mL
same,zone of inhibition at 100 µg/disc,Micrococcus luteus [9],18 mm
same,MIC,Pseudomonas aeruginosa [10],2 µg/mL
COc1cc2nc(Sc3cnc(N)s3)n(-c3ccccc3)c(=O)c2cc1OC,inhibition of growth at 10 µM,Hs-578T,< 10%
same,inhibition of growth at 10 µM,A498,< 10%
same,inhibition of growth at 10 µM,IGROV-1,13%
same,IC50,Dihydrofolate reductase,500 nM
same,inhibition of growth at 10 µM,[11],12.7%
same,inhibition of growth at 10 µM,UO-31,22.2%
same,zone of inhibition at 200 µg/disc,Staphylococcus aureus [12],18 mm
same,inhibition of growth at 10 µM,CAKI-1,17.8%
same,MIC,Micrococcus luteus [3],4 µg/mL
same,inhibition of growth at 10 µM,LOX IMVI,< 10%
same,inhibition of growth at 10 µM,Malme-3M,< 10%
same,inhibition of growth at 10 µM,SR,14.8%
same,inhibition of growth at 10 µM,PC-3,12%
same,inhibition of growth at 10 µM,UACC-62,< 10%
same,inhibition of growth at 10 µM,NCI-H23,< 10%
same,inhibition of growth at 10 µM,HL-60(TB),< 10%
same,inhibition of growth at 10 µM,SF-295,< 10%
same,inhibition of growth at 10 µM,RXF 393,< 10%
same,inhibition of growth at 10 µM,A549,< 10%
same,inhibition of growth at 10 µM,OVCAR-4,< 10%
same,zone of inhibition at 200 µg/disc,Pseudomonas aeruginosa [13],14 mm
same,MIC,Staphylococcus aureus [5],8 µg/mL
same,inhibition of growth at 10 µM,MDA-MB-231,18.6%
same,zone of inhibition at 200 µg/disc,Bacillus subtilis [14],20 mm
same,MIC,Bacillus subtilis [7],4 µg/mL
same,MIC,Escherichia coli [8],4 µg/mL
same,inhibition of growth at 10 µM,CCRF-CEM,< 10%
same,inhibition of growth at 10 µM,SK-MEL-5,< 10%
same,inhibition of growth at 10 µM,SNB-75,< 10%
same,inhibition of growth at 10 µM,MOLT-4,< 10%
same,inhibition of growth at 10 µM,NCI-H226,< 10%
same,inhibition of growth at 10 µM,[15],< 10%
same,inhibition of growth at 10 µM,SN12C,< 10%
same,inhibition of growth at 10 µM,RPMI-8226,12.5%
same,inhibition of growth at 10 µM,NCI-H522,< 10%
same,inhibition of growth at 10 µM,SNB-19,< 10%
same,inhibition of growth at 10 µM,MCF7,< 10%
same,zone of inhibition at 200 µg/disc,Micrococcus luteus [16],16 mm
same,inhibition of growth at 10 µM,T47D,< 10%
same,zone of inhibition at 200 µg/disc,Escherichia coli [17],18 mm
same,inhibition of growth at 10 µM,MDA-MB-435,< 10%
